Square brackets hold non-standard residues; d marks the D form. Ends that are not written are not given here. Peptide text beside a SMILES is read from it. Nle = CCCC[C@H](N)C(=O)O
What was measured:
[1] = target: T1, GRK5 (Homo sapiens, UniProt P34947); assay: GRK5 phosphorylation of light-activated rhodopsin; type: biochemical; details: for % Inhibition (100 μM) of GRK5 phosphorylation of rhodopsin: 100 μM peptide, 0.5 μM light-activated rhodopsin, 100 μM ATP, 5 min; for Inhibition of GRK5 phosphorylation of rhodopsin: peptides 10, 30 and 100 μM, four or more experiments in duplicate; for inhibition at 100 µM: read-out: % Inhibition (100 μM) of GRK5 phosphorylation of rhodopsin
T1 sequence (P34947 whole entry): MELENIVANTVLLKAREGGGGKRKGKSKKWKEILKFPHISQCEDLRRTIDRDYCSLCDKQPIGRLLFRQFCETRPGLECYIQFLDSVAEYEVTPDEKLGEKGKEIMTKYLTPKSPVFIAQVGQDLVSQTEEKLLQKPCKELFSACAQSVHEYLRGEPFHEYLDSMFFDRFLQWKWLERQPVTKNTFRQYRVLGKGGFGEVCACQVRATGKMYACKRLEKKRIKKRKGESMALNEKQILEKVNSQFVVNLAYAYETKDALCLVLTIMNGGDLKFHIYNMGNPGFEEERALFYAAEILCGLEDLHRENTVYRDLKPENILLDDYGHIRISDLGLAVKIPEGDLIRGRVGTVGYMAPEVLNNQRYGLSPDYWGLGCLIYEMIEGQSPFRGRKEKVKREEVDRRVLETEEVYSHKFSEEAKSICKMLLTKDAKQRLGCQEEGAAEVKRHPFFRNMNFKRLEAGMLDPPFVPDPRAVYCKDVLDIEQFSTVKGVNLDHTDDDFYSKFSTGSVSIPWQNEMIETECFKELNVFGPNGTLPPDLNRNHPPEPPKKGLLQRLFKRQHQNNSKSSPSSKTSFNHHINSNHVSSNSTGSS

[2] = target: T2, GRK7 (Homo sapiens, UniProt Q8WTQ7); assay: GRK7 phosphorylation of light-activated rhodopsin; type: biochemical; details: for Inhibition of GRK7 phosphorylation of rhodopsin: peptides 10, 30 and 100 μM, four or more experiments in duplicate
T2 sequence (Q8WTQ7 1-553): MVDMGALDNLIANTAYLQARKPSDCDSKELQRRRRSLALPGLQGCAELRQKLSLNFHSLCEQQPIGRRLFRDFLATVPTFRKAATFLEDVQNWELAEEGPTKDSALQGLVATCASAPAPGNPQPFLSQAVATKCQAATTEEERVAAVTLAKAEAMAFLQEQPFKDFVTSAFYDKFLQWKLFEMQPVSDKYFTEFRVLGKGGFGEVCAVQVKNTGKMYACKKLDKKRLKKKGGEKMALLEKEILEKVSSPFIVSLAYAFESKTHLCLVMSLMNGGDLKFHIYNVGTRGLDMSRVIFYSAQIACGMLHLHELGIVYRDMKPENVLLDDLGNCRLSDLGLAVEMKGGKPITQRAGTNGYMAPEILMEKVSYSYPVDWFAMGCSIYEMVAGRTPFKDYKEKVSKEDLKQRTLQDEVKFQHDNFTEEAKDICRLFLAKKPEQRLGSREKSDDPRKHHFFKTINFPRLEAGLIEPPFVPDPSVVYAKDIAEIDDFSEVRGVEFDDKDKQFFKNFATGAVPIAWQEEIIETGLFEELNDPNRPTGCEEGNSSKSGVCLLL
How it was run: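 Substrate is urea-stripped bovine rod outer segment rhodopsin (0.5 μM in reaction buffer; 0.5–4 μM per legend), light-activated at 475 nm for 30 s. Peptides are dissolved in DMSO (2–4% final) and quantified by A280. Results are normalised to the no-peptide control as mean ± SEM.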

[3] = target: T3, GRK2 (Homo sapiens, UniProt P25098, S670A); assay: GRK2 phosphorylation of tubulin; type: biochemical; details: for % inhibition of GRK2 phosphorylation of tubulin: 100 μM peptide, 100 nM GRK2, 60 min; for % inhibition of GRK2 phosphorylation of tubulin / Effect on GRK2 phosphorylation of tubulin, basal activity: 0.5 μM tubulin, 30 °C; for Effect on GRK2 phosphorylation of tubulin, basal activity: 60 min
T3 sequence (P25098 1-689 S670A): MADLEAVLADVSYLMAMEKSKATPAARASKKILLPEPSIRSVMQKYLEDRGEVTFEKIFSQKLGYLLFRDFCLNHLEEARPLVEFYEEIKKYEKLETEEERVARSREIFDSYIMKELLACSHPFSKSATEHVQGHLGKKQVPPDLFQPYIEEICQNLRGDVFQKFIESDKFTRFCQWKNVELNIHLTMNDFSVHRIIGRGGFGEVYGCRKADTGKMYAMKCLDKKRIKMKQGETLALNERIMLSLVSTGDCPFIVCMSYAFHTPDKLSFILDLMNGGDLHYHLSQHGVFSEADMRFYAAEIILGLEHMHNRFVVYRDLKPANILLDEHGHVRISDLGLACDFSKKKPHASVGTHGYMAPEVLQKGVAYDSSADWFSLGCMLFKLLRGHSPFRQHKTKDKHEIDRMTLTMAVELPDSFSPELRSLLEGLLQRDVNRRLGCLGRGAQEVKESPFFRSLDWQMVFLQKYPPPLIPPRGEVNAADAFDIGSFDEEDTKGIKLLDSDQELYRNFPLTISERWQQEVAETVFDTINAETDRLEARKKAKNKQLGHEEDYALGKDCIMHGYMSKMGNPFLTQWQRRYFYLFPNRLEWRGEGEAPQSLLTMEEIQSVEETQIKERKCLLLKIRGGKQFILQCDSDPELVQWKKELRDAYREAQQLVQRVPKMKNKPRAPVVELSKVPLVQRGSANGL
How it was run: (§1)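 Bovine brain tubulin 500 nM with 100 nM GRK2 (His₆, S670A, Sf9-expressed) or human His₆-GRK5; 20 mM Tris pH 7.5, 1 mM EDTA, 10 mM MgCl₂, 5 μM DTT, 100 μM [γ³²P]ATP; 60 min, 30 °C. 12 % SDS-PAGE; ³²P-tubulin counted from excised bands or by autoradiogram densitometry. Mean ± SEM, ≥4 experiments in duplicate, % of control; one-way ANOVA.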

[4] = test system: GRK6; assay: GRK6 phosphorylation of light-activated rhodopsin; type: biochemical, human; details: peptides 10, 30 and 100 μM; four or more experiments in duplicate
How it was run: (§2)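 Light-activated (475 nm, 30 s) rhodopsin, 0.5 μM, from urea-stripped bovine ROS. Kinase was purified GRK2 (His₆, S670A, Sf9/baculovirus, Ni-IMAC) or N-terminal His₆ full-length human GRK6, at 10–100 nM. Buffer: 20 mM Tris pH 7.5, 10 mM MgCl₂, 1 mM EDTA, 100 μM [γ³²P]ATP; peptides in DMSO (2–4 %). Ran 5 min, then SDS-PAGE and autoradiography. ≥4 experiments in duplicate, % of control.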

[5] = target: T1, GRK5; assay: GRK5 phosphorylation of tubulin; type: biochemical; details: for % inhibition of GRK5 phosphorylation of tubulin: 100 μM peptide, 100 nM GRK5, 60 min; for % inhibition of GRK5 phosphorylation of tubulin / Effect on GRK5 phosphorylation of tubulin, basal activity: 0.5 μM tubulin, 30 °C; for Effect on GRK5 phosphorylation of tubulin, basal activity: 60 min
How it was run: as §1

[6] = target: T3, GRK2; assay: GRK2 phosphorylation of light-activated rhodopsin; type: biochemical; details: peptides 10, 30 and 100 μM; four or more experiments in duplicate
How it was run: as §2

[7] = target: Human His6-tagged GRK5 (human) (UniProt P34947)
Human His6-tagged GRK5 (human), sequence (P34947 whole entry): as the sequence (P34947 whole entry) above

[8] = target: light-activated rhodopsin in urea-stripped bovine rod outer segments (bovine) (UniProt P02699)
light-activated rhodopsin in urea-stripped bovine rod outer segments (bovine), sequence (P02699 whole entry): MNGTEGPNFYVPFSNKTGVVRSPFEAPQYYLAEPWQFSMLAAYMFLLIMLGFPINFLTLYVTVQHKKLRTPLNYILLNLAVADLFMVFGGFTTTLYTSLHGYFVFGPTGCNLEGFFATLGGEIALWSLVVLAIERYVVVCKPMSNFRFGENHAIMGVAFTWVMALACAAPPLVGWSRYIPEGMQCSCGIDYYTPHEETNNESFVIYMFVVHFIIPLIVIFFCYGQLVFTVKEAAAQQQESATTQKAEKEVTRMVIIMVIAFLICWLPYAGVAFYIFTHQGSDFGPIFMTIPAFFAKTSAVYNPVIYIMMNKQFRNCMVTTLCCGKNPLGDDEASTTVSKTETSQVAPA

[9] = target: Human His6-tagged GRK5 (human) (UniProt P34947); remark: listed apart in the source

Molecule: Ac-S[Nle]AFDRFLQWKWLER-NH2 [Peptide F166A]
- % Inhibition (100 μM) of GRK5 phosphorylation of rhodopsin [1]: 42%

Molecule: Ac-FFDAFLQWK-NH2 [Peptide T5]
- % Inhibition (100 μM) of GRK5 phosphorylation of rhodopsin [1]: 22%

Molecule: Ac-PIGRLLFRQFC-NH2 [α3]
- Inhibition of GRK7 phosphorylation of rhodopsin [2]: inhibited
- IC50 [3]: ~30 µM
- % inhibition of GRK2 phosphorylation of tubulin [3]: 60–80%
- Inhibition of GRK5 phosphorylation of rhodopsin [1]: inhibited
- Inhibition of GRK6 phosphorylation of rhodopsin [4]: little activity
- IC50 [5]: ~30 µM
- % inhibition of GRK5 phosphorylation of tubulin [5]: 60–80%
- Inhibition of GRK2 phosphorylation of rhodopsin [6]: inhibited

Molecule: Ac-S[Nle]FFDRFLQWKWAER-NH2 [Peptide L176A]
- % Inhibition (100 μM) of GRK5 phosphorylation of rhodopsin [1]: 74%

Molecule: Ac-ILENLKDCGLF-NH2 [TCT, reference compound]
- Inhibition of GRK7 phosphorylation of rhodopsin [2]: showed inhibition
- Effect on GRK2 phosphorylation of tubulin, basal activity [3]: no significant effect
- IC50 [1]: ~10 µM
- Inhibition of GRK5 phosphorylation of rhodopsin [1]: showed inhibition
- Inhibition of GRK6 phosphorylation of rhodopsin [4]: showed inhibition
- Effect on GRK5 phosphorylation of tubulin, basal activity [5]: no significant effect
- Inhibition of GRK2 phosphorylation of rhodopsin [6]: relatively inactive

Molecule: CCCC[C@H](NC(=O)[C@H](CO)NC(C)=O)C(=O)N[C@@H](Cc1ccccc1)C(=O)N[C@@H](Cc1ccccc1)C(=O)N[C@@H](CC(=O)O)C(=O)N[C@@H](CCCNC(=N)N)C(=O)N[C@@H](Cc1ccccc1)C(=O)N[C@@H](CC(C)C)C(=O)N[C@@H](CCC(N)=O)C(=O)N[C@@H](Cc1c[nH]c2ccccc12)C(=O)N[C@@H](CCCCN)C(=O)N[C@@H](Cc1c[nH]c2ccccc12)C(N)=O [Peptide T3] (Ac-S[Nle]FFDRFLQWKW-NH2)
- IC50 [1]: 6.1 ± 4.4 µM
- inhibition at 100 µM [1]: 97%

Molecule: CCCC[C@H](NC(=O)[C@H](CCC(=O)O)NC(=O)[C@H](CC(N)=O)NC(=O)[C@H](CCC(N)=O)NC(=O)[C@H](Cc1c[nH]c2ccccc12)NC(=O)[C@@H]1CCCN1C(=O)[C@@H](NC(=O)[C@H](CO)NC(=O)[C@@H](NC(C)=O)C(C)C)[C@@H](C)CC)C(=O)N[C@H](C(=O)N[C@@H](CCC(=O)O)C(N)=O)[C@@H](C)CC [α10] (Ac-VSIPWQNE[Nle]IE-NH2)
- Inhibition of GRK7 phosphorylation of rhodopsin [2]: inhibited
- Effect on GRK2 phosphorylation of tubulin, basal activity [3]: not significant
- Inhibition of GRK5 phosphorylation of rhodopsin [1]: inhibited
- Inhibition of GRK6 phosphorylation of rhodopsin [4]: inhibited
- % inhibition of GRK5 phosphorylation of tubulin [5]: ~ 45%
- Inhibition of GRK2 phosphorylation of rhodopsin [6]: less inhibition

Molecule: CCCC[C@H](NC(=O)[C@H](CO)NC(C)=O)C(=O)N[C@@H](Cc1ccccc1)C(=O)N[C@@H](Cc1ccccc1)C(=O)N[C@@H](CC(=O)O)C(=O)N[C@@H](CCCNC(=N)N)C(=O)N[C@@H](Cc1ccccc1)C(=O)N[C@@H](CC(C)C)C(=O)N[C@@H](C)C(=O)N[C@@H](Cc1c[nH]c2ccccc12)C(=O)N[C@@H](CCCCN)C(=O)N[C@@H](Cc1c[nH]c2ccccc12)C(=O)N[C@@H](CC(C)C)C(=O)N[C@@H](CCC(=O)O)C(=O)N[C@@H](CCCNC(=N)N)C(N)=O [Peptide Q172A] (Ac-S[Nle]FFDRFLAWKWLER-NH2)
- IC50 [1]: 15.1 ± 7.3 µM
- inhibition at 100 µM [1]: 95%

Molecule: CCCC[C@H](NC(=O)[C@H](CO)NC(C)=O)C(=O)N[C@@H](Cc1ccccc1)C(=O)N[C@@H](Cc1ccccc1)C(=O)N[C@@H](CC(=O)O)C(=O)N[C@@H](CCCNC(=N)N)C(=O)N[C@@H](Cc1ccccc1)C(=O)N[C@@H](CC(C)C)C(=O)N[C@@H](CCC(N)=O)C(=O)N[C@@H](Cc1c[nH]c2ccccc12)C(=O)N[C@@H](CCCCN)C(=O)N[C@@H](Cc1c[nH]c2ccccc12)C(=O)N[C@@H](CC(C)C)C(N)=O [Peptide T2] (Ac-S[Nle]FFDRFLQWKWL-NH2)
- IC50 [1]: 5.2 ± 2 µM
- inhibition at 100 µM [1]: 98%

Molecule: Ac-FFDRFLQWKWLER-NH2 [Peptide T1]
- IC50 [1]: 23.9 ± 16 µM
- inhibition at 100 µM [1]: 95%

Molecule: Ac-S[Nle]FFDRFLQWK-NH2 [Peptide T4]
- % Inhibition (100 μM) of GRK5 phosphorylation of rhodopsin [1]: 72%

Molecule: α9 (164–178) peptide of GRK5
- GRK5 phosphorylation of light-activated rhodopsin: IC50 of inhibition [7]: 15.9 µM

Molecule: MELENIVANTVLLKAR-NH2 [N-Ter]
- IC50 [2]: 5 to 10 µM
- Inhibition of GRK7 phosphorylation of rhodopsin [2]: reasonably potent inhibitor
- Effect on GRK2 phosphorylation of tubulin, basal activity [3]: no significant effect
- IC50 [1]: 5 to 10 µM
- Inhibition of GRK5 phosphorylation of rhodopsin [1]: reasonably potent inhibitor
- Inhibition of GRK6 phosphorylation of rhodopsin [4]: less potent inhibitor
- Effect on GRK5 phosphorylation of tubulin, basal activity [5]: no significant effect
- Inhibition of GRK2 phosphorylation of rhodopsin [6]: less potent inhibitor

Molecule: CCCC[C@H](NC(=O)[C@H](CO)NC(C)=O)C(=O)N[C@@H](Cc1ccccc1)C(=O)N[C@@H](Cc1ccccc1)C(=O)N[C@@H](CC(=O)O)C(=O)N[C@@H](C)C(=O)N[C@@H](Cc1ccccc1)C(=O)N[C@@H](CC(C)C)C(=O)N[C@@H](CCC(N)=O)C(=O)N[C@@H](Cc1c[nH]c2ccccc12)C(=O)N[C@@H](CCCCN)C(=O)N[C@@H](Cc1c[nH]c2ccccc12)C(=O)N[C@@H](CC(C)C)C(=O)N[C@@H](CCC(=O)O)C(=O)N[C@@H](CCCNC(=N)N)C(N)=O [Peptide R169A] (Ac-S[Nle]FFDAFLQWKWLER-NH2)
- Inhibition of GRK7 phosphorylation of rhodopsin [2]: inhibited
- IC50 [3]: ~30 µM
- % inhibition of GRK2 phosphorylation of tubulin [3]: 60–80%
- IC50 [1]: 7.2 ± 4.8 µM
- Inhibition of GRK5 phosphorylation of rhodopsin [1]: inhibited
- inhibition at 100 µM [1]: 98%
- Inhibition of GRK6 phosphorylation of rhodopsin [4]: inhibited
- IC50 [5]: ~30 µM
- % inhibition of GRK5 phosphorylation of tubulin [5]: 60–80%
- Inhibition of GRK2 phosphorylation of rhodopsin [6]: less inhibition

Molecule: Ac-S[Nle]FFDRFLQAKWLER-NH2 [Peptide W173A]
- % Inhibition (100 μM) of GRK5 phosphorylation of rhodopsin [1]: ~26%

B1: Gα transducin C-tail peptide TCT (340–350) K341L (peptide)
peptide: Ac-ILENLKDCGLF-NH2
- GRK5 phosphorylation of light-activated rhodopsin: IC50 of inhibition [8]: 10 µM

B2: α3 (61–71) peptide of GRK5 (peptide)
peptide: Ac-PIGRLLFRQFC-NH2
- GRK5 phosphorylation of tubulin: IC50 of inhibition [9]: 30 µM

From paper PMC4269301 (International journal of peptide research and therapeutics, 2014)
